Screening results (PubChem BioAssay)
SR-BI DiI-HDL act = activators of SR-BI mediated HDL lipid uptake | actives 0.096% (n = 320,000) | activation, % at 12.5 µM | CHO ldlA[mSR-BI] cells, DiI-HDL uptake fluorescence, 3 h; 100 = double the neutral-control signal;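 active = mean replicate activation of at least 60% and every replicate at or above 60%; inconclusive = mean or all-replicate condition met, but not both; inactive = mean below 60% and not all replicates reaching 60%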;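 note: 0% = median plate neutral-control signal and 100% = twice that signal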
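Test system: SR-BI-overexpressing, LDLR-lacking CHO cells; Also added: labelled HDL, 10 µg/mL; Measured by: bottom-read cell fluorescence after medium removal, ex 550/em 595 nm; Timing: 3 h uptake period with compound, 37 °C; Buffer or medium: F12, 0.5% BSA, 25 mM HEPES; Doses: single compound concentration, delivered by pin transfer.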
N-glyco inh = blocks N-linked glycosylation in D54 reporter cells; actives 0.23% (n = 360,000); AID 588692; reporter increase, % at 12.5 µM; D54 ERlucT glycosylation luciferase reporter, 24 h; percent of 100 nM tunicamycin response;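 active = mean luciferase reporter signal, scaled so untreated is 0 and the glycosylation-blocking control 100, at or above a set limit in every replicate; inconclusive = mean reaches the limit but not every replicate does; inactive = mean below the limit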;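 note: luciferase carries N-glycosylation sites so blocking glycosylation raises the light; 0% = median of neutral control wells and 100% = median of 100 nM tunicamycin wells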
PglD inh = blocks C. jejuni PglD acetyltransferase activity; AID 602405; actives 0.098% (n = 360,000); inhibition, % at 12.5 µM; purified PglD enzyme, DTNB colorimetric CoA detection; in the data active = inhibition above about 16%, passing the limit was not always enough; inconclusive = no clear call, values can overlap the other calls
SR-BI HDL uptake = mouse SR-BI HDL lipid transfer inhibition; Q61009; ldlA[mSR-BI] CHO cells, DiI-HDL uptake fluorescence, 3 h; inhibition, % at 12.5 µM; actives 0.96% (n = 320,000);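 active = mean replicate inhibition of at least 70% and a set share of replicates each scoring 70 or more; inconclusive = meets just one of the two criteria; inactive = fails both criteria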;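 note: 0% = median of neutral control wells and 100% = median of positive control wells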
Rtt109 HAT inh = inhibitors of Candida albicans Rtt109/Vps75 histone acetyltransferase | purified Rtt109/Vps75, ThioGlo CoA-SH fluorescence, 4 h | inhibition, % at 34.9 µM | Q5AAJ8 | AID 540336 | actives 0.16% (n = 330,000);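 active = inhibition of at least 50% in every replicate; inconclusive = best replicate reaches 50% inhibition but some replicates fall short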
Target sequence (Q5AAJ8 whole entry, looked up): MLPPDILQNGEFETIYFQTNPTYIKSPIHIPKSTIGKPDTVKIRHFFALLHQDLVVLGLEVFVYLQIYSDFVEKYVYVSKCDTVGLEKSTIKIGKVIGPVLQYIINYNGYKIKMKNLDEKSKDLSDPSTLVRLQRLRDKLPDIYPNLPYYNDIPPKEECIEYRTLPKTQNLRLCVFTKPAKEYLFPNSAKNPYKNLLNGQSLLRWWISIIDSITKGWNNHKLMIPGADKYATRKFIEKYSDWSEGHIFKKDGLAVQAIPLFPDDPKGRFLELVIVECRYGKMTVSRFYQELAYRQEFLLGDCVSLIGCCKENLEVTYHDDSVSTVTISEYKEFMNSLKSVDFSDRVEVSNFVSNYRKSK
HIV Env fusion = HIV envelope-mediated fusion inhibition; HeLa-JRFL Env/CEM21 cell fusion, luciferase; inhibition, % at 12.3 µM; actives 1.1% (n = 360,000); AID 651610;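 active = mean replicate inhibition score of at least 50 and every replicate individually at or above 50; inconclusive = only one of the two criteria met; inactive = mean below 50 and not all replicates reaching 50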;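 note: 0% = plate neutral controls and 100% = maraviroc near 300 nM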
* hit, by the source's call; ? = inconclusive; nt = no result shown; [ ] = dose if it differs, or a comment. An excerpt weighted towards active compounds, which were near 1.9% of everything screened.

SMILES	SR-BI DiI-HDL act	N-glyco inh	PglD inh	SR-BI HDL uptake	Rtt109 HAT inh	HIV Env fusion
C[C@H]1CCCCO[C@H](CN(C)C(=O)Nc2ccc(C(F)(F)F)cc2)[C@@H](C)CN([C@@H](C)CO)C(=O)c2cc(NS(=O)(=O)c3ccccc3)ccc2O1	nt	nt	0.1	nt	nt	78.4*[16.7 µM]
CCCC#Cc1ccc2c(c1)O[C@@H](CN(C)S(=O)(=O)c1cccc(F)c1)[C@@H](C)CN([C@@H](C)CO)S2(=O)=O	nt	nt	4.3	nt	nt	60.1*[16.7 µM]
Cc1ccc(C)c(OCC(=O)Nc2c[nH]c(=O)[nH]c2=O)c1	13.1	1.6	nt	-13.1	-9.0	57.3*
CC(C)(C)c1ccc(C(=O)NNC(=O)c2cccc(Br)c2)cc1	-26.3	202.8*	nt	26.3	-0.9	-74.8
Cc1ccc2nc(-c3ccc(NC(=S)NC(=O)C(C)C)cc3)sc2c1	-30.5	-3.4	3.5	30.5	4.2	nt
Cc1ccc(S(=O)(=O)N[C@H]2C=C[C@H](CC(=O)NCCN3CCCCC3)O[C@@H]2CO)cc1	nt	nt	-11.6	nt	nt	15.2[16.7 µM]
CC(=C/c1ccccc1)/C=N/n1c(C)n[nH]c1=S	8.7	3.5	-1.6	-8.7	-2.2	59.2*
CC(=O)Nc1ccc(C(=O)OCC(=O)NC(=O)NCc2ccccc2)cc1	nt	1.0	0.8	nt	nt	71.3*
C[C@@H]1CCCCO[C@@H](CN(C)C(=O)c2ccccc2)[C@H](C)CN([C@H](C)CO)C(=O)c2cc(NC(=O)Nc3ccc4c(c3)OCO4)ccc2O1	nt	nt	5.0	nt	nt	-18.7[16.7 µM]
COc1ccc(NC(=O)C2Cc3c(-c4ccccc4Oc4ccccc4)ccnc3O2)cc1OC (stereo not given)	nt	-5.2	-4.3	nt	nt	67.4*
C[C@@H]1CN([C@H](C)CO)C(=O)Cc2cc(NC(=O)Cc3cn(C)c4ccccc34)ccc2O[C@H]1CN(C)Cc1ccc(C(=O)Nc2ccccc2N)cc1	nt	nt	0.8	nt	nt	-0.8[16.7 µM]
COc1ccc(NC(=O)Nc2cc3oc4ccccc4c3cc2OC)cc1	-98.1	-1.5	-3.9	98.1*	-2.6	-6.4
C[C@@H]1CN([C@@H](C)CO)C(=O)Cc2cc(NS(=O)(=O)c3ccc(Cl)cc3)ccc2O[C@@H]1CN(C)S(=O)(=O)c1ccccc1	nt	nt	-1.4	nt	nt	6.6[16.7 µM]
CC(=O)C1=C(c2ccc(Br)cc2)C(=O)c2ccccc2C1=O	-30.8	-6.1	0.6	30.8	2.8	140.9*
CC(C)C[C@@H](CN(C)N=O)N(C[C@H](Cc1ccccc1)N(CCc1ccccc1)N=O)N=O	-20.5	-8.7	4.8	20.5	-2.5	93.7*
C[C@@H]1CN([C@@H](C)CO)S(=O)(=O)c2ccc(-c3cccnc3)cc2O[C@@H]1CN(C)C(=O)C1CCCCC1	nt	nt	-1.3	nt	nt	14.7[16.7 µM]
CCCC(=O)Nc1ccc(C(=O)Nc2ccc([N+](=O)[O-])cc2OC)cc1	-77.3	-1.3	nt	77.2*	-4.5	-11.0
C/C(CC(=O)NCc1ccc(F)cc1)=N\NC(N)=S	-86.7	1.3	-5.2	86.7*	7.5	-10.0
C[C@@H](NC(=O)[C@@H]1[C@@H](CO)[C@@H]2Cn3c(cccc3=O)[C@@H]2N1Cc1cccnc1)c1ccccc1	nt	nt	4.5	nt	nt	nt
CSc1nc(-c2ccc(C)cc2)nc(C(Cl)Cl)n1	-18.4	-2.0	nt	18.4	4.4	nt
CCC(=O)N1CCCCN2[C@H](C1)[C@H](c1ccc(C#Cc3ccccc3F)cc1)[C@@H]2CO	nt	nt	-2.4	nt	nt	nt
COc1ccc(NC(=O)Nc2ccc3c(c2)CC(=O)N([C@H](C)CO)C[C@H](C)[C@@H](CN(C)CC2CC2)O3)cc1	nt	nt	0.6	nt	nt	nt
COc1cccc(-c2nc3ccccc3s2)c1O	-13.4	-12.8	0.1	13.4	-0.4	-289.8
CN(C)CC(=O)N[C@H]1CC[C@H](CCn2cc(CN(C)C)nn2)O[C@@H]1CO	nt	nt	0.3	nt	nt	-13.5[16.7 µM]
C=CCN(c1ccccc1)S(=O)(=O)c1cccc(C(=O)Nc2ccc(N3CCOCC3)cc2)c1	-80.2	-9.3	-1.2	80.2*	12.0	1.7
Cc1ccc(NC(=S)NNc2ncc(C(F)(F)F)cc2Cl)cc1	5.2	-2.6	-2.9	-5.2	3.9	3.4
C[C@@H]1CN([C@H](C)CO)C(=O)Cc2cc(NS(=O)(=O)c3ccc(Cl)cc3)ccc2O[C@@H]1CN(C)Cc1ccc(-c2ccccc2)cc1	nt	nt	nt	nt	nt	-59.1[16.7 µM]
